Measurements from ChEMBL document CHEMBL3745639, “Structure-activity relationships for lipoprotein lipase agonists that lower plasma triglycerides in vivo” (Eur J Med Chem, 2015).
≈ marks a conversion by molar mass, not a printed value. Calls of active or inactive are those of the source. Unless noted, the rule behind the calls is not given here.

Legend:
[1] = target: T1, Lipoprotein lipase (Bos taurus) (UniProt P11151); experiment: Induction of bovine LPL stabilization using intralipid as substrate at 6.25 uM preincubated for 10 mins with human recombinant ANGPTL4 followed by substrate addition measured after 45 mins relative to control
T1 sequence (whole entry): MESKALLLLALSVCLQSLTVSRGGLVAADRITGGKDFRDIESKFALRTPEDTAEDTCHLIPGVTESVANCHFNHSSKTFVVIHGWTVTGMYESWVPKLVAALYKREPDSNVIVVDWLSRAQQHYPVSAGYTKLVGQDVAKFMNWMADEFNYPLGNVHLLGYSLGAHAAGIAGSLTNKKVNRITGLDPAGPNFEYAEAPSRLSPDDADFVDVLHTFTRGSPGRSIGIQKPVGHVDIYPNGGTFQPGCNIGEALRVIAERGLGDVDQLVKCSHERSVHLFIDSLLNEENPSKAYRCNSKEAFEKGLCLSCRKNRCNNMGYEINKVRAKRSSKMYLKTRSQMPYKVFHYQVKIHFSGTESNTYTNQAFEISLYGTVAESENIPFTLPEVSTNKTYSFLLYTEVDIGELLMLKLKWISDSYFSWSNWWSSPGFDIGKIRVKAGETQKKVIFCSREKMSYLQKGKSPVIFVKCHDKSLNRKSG
Method in brief: (§1)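 Compound in DMSO in buffer (50 mM potassium phosphate pH 7.4, 0.15 M NaCl, 0.01% Triton X-100), with human ANGPTL4 N-terminal fragment (aa 26-184, 75 nM final) and bovine LPL (15 nM final). Preincubated 10 min at 25 °C with shaking. Stopped after 45 min with 2.5% Triton X-100, and NEFA measured enzymatically. Activity normalised between DMSO+LPL+ANGPTL4 (0%) and DMSO+LPL (100%).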

Plasma = experiment: Drug level in human plasma treated with 1,3-Dioxo-2-(4-(piperidin-1-yl)-3-(p-tolylcarbamoyl)phenyl)isoindoline-5-carboxylic acid at 10 uM after 24 hrs by LC-MS/MS analysis; type: ADME, cell-free
[2] = target: T1, Lipoprotein lipase (Bos taurus); experiment: Induction of bovine LPL stabilization using intralipid as substrate at 3.12 uM preincubated for 10 mins with human recombinant ANGPTL4 followed by substrate addition measured after 45 mins relative to control; method in brief: as §1
[3] = target: T1, Lipoprotein lipase (Bos taurus); experiment: Induction of bovine LPL stabilization using intralipid as substrate at 12.5 uM preincubated for 10 mins with human recombinant ANGPTL4 followed by substrate addition measured after 45 mins relative to control; method in brief: as §1
[4] = target: T1, Lipoprotein lipase (Bos taurus); experiment: Induction of bovine LPL stabilization using intralipid as substrate at 25 uM preincubated for 10 mins with human recombinant ANGPTL4 followed by substrate addition measured after 45 mins relative to control; method in brief: as §1
Mus musculus = experiment: Hypolipidemic activity in C57B16/J mouse assessed as reduction in plasma triglyceride level at 10 mg/kg, ip qd administered for 4 days followed by olive oil injection through oral gavage one hour post last dose measured at 180 mins; type: functional, organism-based
Method in brief: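 Female C57B16/J mice, 8-9 weeks, about 18 g, n = 8/group. Given 10 mg/kg i.p. once daily for 4 days, 0.5 ml in PBS pH 7.4 with 3% DMSO and 0.2% Triton X-100. Fasted 8 h before the last dose, then 0.2 ml oral olive oil gavage 1 h after it. Tail-vein EDTA plasma taken at baseline and every 60 min to 180 min. TG measured enzymatically, reported as mean ± SD.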

[5] = Half life in human plasma after 24 hrs; type: ADME, cell-free
[6] = Efflux ratio of apparent permeability from basolateral to apical over apical to basolateral side in human Caco2 cells at 10 uM after 15 to 60 mins; type: ADME, cell-based; settings: Caco-2
[7] = Apparent permeability across apical to basolateral side in human Caco2 cells at 10 uM after 15 to 60 mins; type: ADME, cell-based; settings: Caco-2
Method in brief: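 Caco-2 monolayers washed with pre-warmed HBSS, then donor solution applied. Transport run with apical pH 6.5 and basolateral pH 7.4. Monolayer integrity checked by TEER and by mannitol permeability. Papp derived from transport rates.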

Lipoprotein lipase = target: T2, Lipoprotein lipase (Bos taurus, UniProt P11151); experiment: Induction of bovine LPL stabilization using intralipid as substrate preincubated for 10 mins with human recombinant ANGPTL4 followed by substrate addition measured after 45 mins relative to control; method in brief: as §1
T2 sequence (P11151 whole entry): T1 sequence (whole entry)

[8] = Stability of the compound in human plasma after 4 hrs at 37 degC by mass spectrometric analysis; type: ADME, cell-free; settings: read-out: Stability
Method in brief: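 Plasma test solution (pooled human plasma, typically 10 μM compound) held at 37 °C for 4 h, matching the dialysis time. A reference sample was frozen immediately. Proteins precipitated with methanol containing warfarin, then LC-MS/MS. Stability expressed on a relative basis.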

[9] = Apparent permeability across basolateral to apical side in human Caco2 cells at 10 uM after 15 to 60 mins; type: ADME, cell-based; settings: Caco-2
[10] = Kinetic aqueous solubility of the compound in PBS at pH 7.4 after 2 hrs by LC-MS/MS analysis; type: physicochemical; settings: read-out: Kinetic_solubility
Method in brief: (§2)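 Kinetic solubility from a 10 mM DMSO stock diluted 1:100 (1% DMSO, maximum detectable 0.1 mM) into PBS pH 7.4 or HCl-adjusted PBS at about pH 1.2. Incubated at 37 °C for 2 h in sealed glass vials, centrifuged at 10000 x g, 37 °C, 20 min, then LC-MS/MS.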

[11] = Half life in human liver microsomes at 1 uM; type: ADME
Method in brief: (§3)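 Pooled liver microsomes (0.5 mg/ml) with compound at 1 μM in 0.1 M phosphate buffer pH 7.4. Reaction started with NADPH 1 mM. Sampled at 0, 5, 15 and 40 min in duplicate, quenched with acetonitrile containing warfarin, then LC-MS/MS.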

[12] = Kinetic aqueous solubility of the compound in PBS at pH 1.2 after 2 hrs by LC-Ms analysis; type: physicochemical; settings: read-out: Kinetic_solubility; method in brief: as §2
[13] = Intrinsic clearance in human hepatocytes assessed per 10^6 cells at 1 uM after 10 to 60 mins by LC-MS/MS analysis in presence of NADPH; type: ADME, cell-based, Hepatocyte; settings: read-out: CLH
Method in brief: (§4)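 Freshly isolated human hepatocytes (0.5 x 10⁶ cells/ml) in Williams medium E with compound at 1 μM. Reaction started by adding cells. Sampled at 0, 10, 30 and 60 min in duplicate, quenched with acetonitrile containing warfarin, then LC-MS/MS.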

[14] = Half life in human hepatocytes at 1 uM; type: ADME, cell-based, Hepatocyte; method in brief: as §4
[15] = Intrinsic clearance in human liver microsomes at 1 uM after 5 to 40 mins by LC-MS/MS analysis in presence of NADPH; type: ADME; settings: read-out: CLH; method in brief: as §3
[16] = Fraction unbound in human plasma at 10 uM after 4 hrs by rapid equilibrium dialysis method; type: ADME, cell-free
Method in brief: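 Rapid equilibrium dialysis of pooled human plasma from two male and two female non-smoking donors. Compound typically 10 μM final, dialysed against isotonic phosphate buffer pH 7.4 at 37 °C for 4 h with rapid rotation. Proteins precipitated with methanol containing warfarin internal standard, then both compartments analysed by LC-MS/MS.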

Compound | Activity [1] | Activity [2] | Activity [3] | Activity [4] | further results
Cc1ccc(NC(=O)c2cc(NC(=O)c3ccc(C(=O)O)cc3C(=O)O)ccc2N2CCCCC2)cc1 | inactive | inactive | inactive | 30.6% | Drug metabolism (Plasma): metabolite_detected
Cc1ccc(NC(=O)c2cc(NC(=O)c3cc(C(=O)O)ccc3C(=O)O)ccc2N2CCCCC2)cc1 | inactive | inactive | inactive | 38.8% | Drug metabolism (Plasma): metabolite_detected
Cc1ccc(NC(=O)c2cc(-c3cc4cc(C(=O)O)ccc4[nH]3)ccc2N2CCCCC2)cc1 | 101% | 35% | 85.5% | 24.5% | Activity (Mus musculus): Active
Cc1ccc(NC(=O)c2cc(N3C(=O)c4ccc(C(=O)O)cc4C3=O)ccc2N2CCCCC2)cc1 | inactive | inactive | 90% | 93.8% | half-life [5]: 1.5 h; efflux ratio at 10 µM [6]: 2.7; Papp A→B at 10 µM [7]: 12 ×10⁻⁶ cm/s; EC50 (Lipoprotein lipase): 6.6 µM; remaining at 4 h [8]: 2%; Activity (Mus musculus): inactive; Papp B→A at 10 µM [9]: 31 ×10⁻⁶ cm/s; solubility kinetic at 2 h [10]: 80 µM (≈ 38.7 µg/mL)
Cc1ccc(NC(=O)c2cc(N)ccc2N2CCCCC2)cc1 | inactive | inactive | inactive | inactive | Drug metabolism (Plasma): metabolite_detected
Cc1ccc(NC(=O)c2cc(N3CCCCC3)cc(N3C(=O)c4ccc(C(=O)O)cc4C3=O)c2)cc1 | inactive | inactive | inactive | 32.6% | 
CCCCCCNC(=O)c1cc(N2C(=O)c3ccc(C(=O)O)cc3C2=O)ccc1NCCCCCC | 19.3% | 4% | 31.8% | 67.8% | 
COCCNc1ccc(N2C(=O)c3ccc(C(=O)O)cc3C2=O)cc1C(=O)Nc1ccc(C)cc1 | inactive | inactive | inactive | inactive | 
Cc1ccc(NC(=O)c2cc(N3C(=O)c4ccc(C(=O)O)cc4C3=O)ccc2Nc2ccccc2)cc1 | 57.2% | inactive | 80.1% | 94.4% | 
COc1ccc(NC(=O)c2cc(N3C(=O)c4ccc(C(=O)O)cc4C3=O)ccc2N2CCCCC2)cc1 | inactive | inactive | inactive | 43.8% | 
Cc1ccc(NC(=O)c2cc(-n3cc4cc(C(=O)O)ccc4n3)ccc2N2CCCCC2)cc1 | 11.2% | inactive | 90.6% | 89.7% | EC50 (Lipoprotein lipase): 5 µM; Activity (Mus musculus): Active
O=C(O)c1ccc2c(c1)C(=O)N(c1ccc(N3CCCCC3)c(C(=O)Nc3ccccc3)c1)C2=O | inactive | inactive | inactive | 57% | 
Cc1ccc(NC(=O)c2cc(N3C(=O)c4ccc(C#N)cc4C3=O)ccc2N2CCCCC2)cc1 | inactive | inactive | inactive | inactive | 
Cc1ccc(NC(=O)c2cc(N3C(=O)c4ccc(Br)cc4C3=O)ccc2N2CCCCC2)cc1 | inactive | inactive | inactive | inactive | 
Cc1ccc(NC(=O)c2cc(-c3nc4ccc(C(=O)O)cc4[nH]3)ccc2N2CCCCC2)cc1 | inactive | inactive | inactive | 49% | Activity (Mus musculus): Active
CC(C)c1ccc(NC(=O)c2cc(N3C(=O)c4ccc(C(=O)O)cc4C3=O)ccc2Nc2ccccc2)cc1 | 44.1% | inactive | 59.1% | 52.5% | 
Cc1ccc(NC(=O)c2cc(-c3cc4cc(C(=O)O)ccc4o3)ccc2N2CCCCC2)cc1 | 49.8% | inactive | 76% | 67.9% | efflux ratio at 10 µM [6]: 1.5; half-life at 1 µM [11]: > 1.33 h; Papp A→B at 10 µM [7]: 1.2 ×10⁻⁶ cm/s; remaining at 4 h [8]: 93%; Activity (Mus musculus): Active; solubility kinetic at 2 h [12]: 7 µM (≈ 3.18 µg/mL); hepatocyte CLint at 1 µM [13]: 35 µL/min/1e6 cells; half-life at 1 µM [14]: 0.667 h; Papp B→A at 10 µM [9]: 1.8 ×10⁻⁶ cm/s; microsomal CLint at 1 µM [15]: < 17 µL/min/mg; solubility kinetic at 2 h [10]: < 2 µM; Fu [16]: < 0.01%
Cc1ccc(NC(=O)c2cc(N3C(=O)c4ccc(C(=O)O)cc4C3=O)ccc2N2CCCCC2)cc1Cl | 66.8% | inactive | 73% | 69.8% | 
O=C(O)c1ccc2c(c1)C(=O)N(c1ccc(Nc3ccccc3)c(C(=O)Nc3ccccc3-c3ccccc3)c1)C2=O | 45% | inactive | 61.5% | 73.8% | 
Cc1ccc(NC(=O)c2cc(-n3cc4ccccc4n3)ccc2N2CCCCC2)cc1 | inactive | inactive | inactive | inactive | 
O=C(O)c1ccc2c(c1)C(=O)N(c1ccc(NCc3cccnc3)c(C(=O)NCc3cccnc3)c1)C2=O | inactive | inactive | inactive | inactive | 
CC(C)c1ccc(NC(=O)c2cc(N3C(=O)c4ccc(C(=O)O)cc4C3=O)ccc2N2CCCCC2)cc1 | 55.6% | inactive | 71% | 53.1% | 
